Activity calls are given as the source filed them. The rule behind the calls is not given here.
Experiments:
BaF3 = experiment: Cytotoxicity against mouse BA/F3 cells transfected with FLT3-ITD-G697R at 1 uM after 24 hrs by plate reader analysis; type: functional, cell-based
MV4-11 = experiment: Cytotoxicity against human MV4-11 cells after 24 hrs by plate reader analysis; type: functional, cell-based; conditions: MV4-11, 24 h
Summary of the method: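 Cells in RPMI 1640 with 10% FBS at 37 °C and 5% CO2 were seeded at 100,000 cells/ml. They were treated for 24 h at 8 concentrations (50–6400 nM), each in triplicate, with DMSO as negative control. Viable cells were measured by ATP-lite luminescence, and EC50 was taken from dose–response curves.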

[1] = biological target: Proto-oncogene tyrosine-protein kinase ROS (Homo sapiens) (UniProt P08922); experiment: Inhibition of ROS1 (unknown origin) transfected in mouse Ba/F3 cells up to 1 uM; type: cell-based; conditions: BaF3
[2] = biological target: Tyrosine-protein kinase SYK (Homo sapiens) (UniProt P43405); experiment: Inhibition of SYK (unknown origin) transfected in mouse Ba/F3 cells at 5 uM after 24 hrs; type: cell-based; conditions: BaF3
[3] = biological target: NT-3 growth factor receptor (Homo sapiens) (UniProt Q16288); experiment: Inhibition of NTRK3 (unknown origin) transfected in mouse Ba/F3 cells at 5 uM after 24 hrs; type: cell-based; conditions: BaF3
[4] = biological target: Tyrosine-protein kinase Fyn (Homo sapiens) (UniProt P06241); experiment: Inhibition of FYN (unknown origin) transfected in mouse Ba/F3 cells at 5 uM after 24 hrs; type: cell-based; conditions: BaF3
Summary of the method: (§1)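 Kinase specificity panel: each Ba/F3 line transformed with one of 24 tyrosine kinases depends on that kinase to grow. Cells were given compound at 1 or 5 µM for 24 h, with DMSO as comparator. Percentage growth was read by ATP-lite luminescence and reported as mean ± SEM.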

[5] = biological target: Vascular endothelial growth factor receptor 3 (Homo sapiens) (UniProt P35916); experiment: Inhibition of FLT4 (unknown origin) transfected in mouse Ba/F3 cells at 5 uM after 24 hrs; type: cell-based; conditions: BaF3; summary of the method: as §1
[6] = biological target: Fibroblast growth factor receptor 3 (Homo sapiens) (UniProt P22607); experiment: Inhibition of FGFR3 (unknown origin) transfected in mouse Ba/F3 cells at 5 uM after 24 hrs; type: cell-based; conditions: BaF3; summary of the method: as §1
[7] = biological target: T1, Ephrin type-A receptor 8 (Homo sapiens) (UniProt P29322); experiment: Inhibition of EPHA8 (unknown origin) transfected in mouse Ba/F3 cells at 5 uM after 24 hrs; type: cell-based; conditions: BaF3; summary of the method: as §1
T1 sequence (whole entry): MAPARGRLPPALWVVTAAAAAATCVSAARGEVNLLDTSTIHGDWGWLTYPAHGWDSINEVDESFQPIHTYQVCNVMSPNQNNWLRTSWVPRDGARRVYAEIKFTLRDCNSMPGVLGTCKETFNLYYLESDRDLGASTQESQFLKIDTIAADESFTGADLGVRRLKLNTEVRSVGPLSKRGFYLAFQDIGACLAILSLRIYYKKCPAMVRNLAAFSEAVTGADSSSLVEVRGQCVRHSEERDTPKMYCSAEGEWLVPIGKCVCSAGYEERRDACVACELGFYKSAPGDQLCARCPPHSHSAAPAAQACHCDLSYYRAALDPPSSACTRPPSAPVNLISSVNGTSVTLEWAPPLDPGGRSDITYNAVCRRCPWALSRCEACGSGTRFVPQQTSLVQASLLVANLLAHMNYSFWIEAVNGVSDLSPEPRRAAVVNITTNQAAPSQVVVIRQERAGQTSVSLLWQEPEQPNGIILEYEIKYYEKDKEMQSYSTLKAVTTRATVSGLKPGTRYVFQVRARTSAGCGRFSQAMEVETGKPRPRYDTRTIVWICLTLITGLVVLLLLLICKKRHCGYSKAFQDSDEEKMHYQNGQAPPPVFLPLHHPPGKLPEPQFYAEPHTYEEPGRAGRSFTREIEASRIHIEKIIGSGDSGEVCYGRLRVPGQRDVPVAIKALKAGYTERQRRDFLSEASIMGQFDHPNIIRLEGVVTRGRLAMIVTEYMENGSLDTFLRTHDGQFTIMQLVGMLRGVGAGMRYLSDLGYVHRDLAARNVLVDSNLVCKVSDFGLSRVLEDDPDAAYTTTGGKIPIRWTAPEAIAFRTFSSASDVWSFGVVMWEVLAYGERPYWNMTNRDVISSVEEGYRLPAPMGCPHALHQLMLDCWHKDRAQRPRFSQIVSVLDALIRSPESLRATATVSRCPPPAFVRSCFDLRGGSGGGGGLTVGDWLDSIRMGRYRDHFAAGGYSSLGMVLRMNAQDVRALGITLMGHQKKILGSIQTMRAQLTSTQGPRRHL

[8] = biological target: Ephrin type-A receptor 5 (Homo sapiens) (UniProt P54756); experiment: Inhibition of EPHA5 (unknown origin) transfected in mouse Ba/F3 cells at 5 uM after 24 hrs; type: cell-based; conditions: BaF3; summary of the method: as §1
[9] = biological target: T2, Ephrin type-A receptor 1 (Homo sapiens) (UniProt P21709); experiment: Inhibition of EPHA1 (unknown origin) transfected in mouse Ba/F3 cells at 5 uM after 24 hrs; type: cell-based; conditions: BaF3; summary of the method: as §1
T2 sequence (whole entry): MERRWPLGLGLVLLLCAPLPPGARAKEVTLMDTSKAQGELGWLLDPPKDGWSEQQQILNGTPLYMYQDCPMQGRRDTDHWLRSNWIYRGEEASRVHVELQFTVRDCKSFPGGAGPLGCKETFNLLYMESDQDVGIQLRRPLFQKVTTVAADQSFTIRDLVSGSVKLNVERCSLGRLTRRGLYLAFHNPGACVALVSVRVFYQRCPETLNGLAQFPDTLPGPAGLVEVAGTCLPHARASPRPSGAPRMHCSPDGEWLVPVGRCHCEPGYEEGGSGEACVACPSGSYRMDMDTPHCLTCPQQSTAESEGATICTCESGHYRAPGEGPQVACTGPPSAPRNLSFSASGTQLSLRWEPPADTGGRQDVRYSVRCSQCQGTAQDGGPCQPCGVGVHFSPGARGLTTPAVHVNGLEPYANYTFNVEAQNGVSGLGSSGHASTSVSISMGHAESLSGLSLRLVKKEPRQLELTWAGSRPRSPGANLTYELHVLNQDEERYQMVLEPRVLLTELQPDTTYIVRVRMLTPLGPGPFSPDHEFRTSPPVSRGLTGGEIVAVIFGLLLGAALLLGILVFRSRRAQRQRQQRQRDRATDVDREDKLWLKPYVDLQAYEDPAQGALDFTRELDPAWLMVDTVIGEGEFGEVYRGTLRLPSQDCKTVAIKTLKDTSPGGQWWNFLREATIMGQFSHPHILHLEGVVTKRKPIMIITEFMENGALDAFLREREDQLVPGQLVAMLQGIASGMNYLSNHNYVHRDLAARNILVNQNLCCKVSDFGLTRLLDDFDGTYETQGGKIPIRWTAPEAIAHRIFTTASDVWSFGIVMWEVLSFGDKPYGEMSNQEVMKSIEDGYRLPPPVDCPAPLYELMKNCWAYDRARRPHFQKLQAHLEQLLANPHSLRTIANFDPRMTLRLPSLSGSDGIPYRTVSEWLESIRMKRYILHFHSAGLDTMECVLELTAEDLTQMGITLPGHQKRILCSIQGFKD

Tyrosine-protein kinase Fyn (Homo sapiens), sequence (P06241 2-537 limits assumed): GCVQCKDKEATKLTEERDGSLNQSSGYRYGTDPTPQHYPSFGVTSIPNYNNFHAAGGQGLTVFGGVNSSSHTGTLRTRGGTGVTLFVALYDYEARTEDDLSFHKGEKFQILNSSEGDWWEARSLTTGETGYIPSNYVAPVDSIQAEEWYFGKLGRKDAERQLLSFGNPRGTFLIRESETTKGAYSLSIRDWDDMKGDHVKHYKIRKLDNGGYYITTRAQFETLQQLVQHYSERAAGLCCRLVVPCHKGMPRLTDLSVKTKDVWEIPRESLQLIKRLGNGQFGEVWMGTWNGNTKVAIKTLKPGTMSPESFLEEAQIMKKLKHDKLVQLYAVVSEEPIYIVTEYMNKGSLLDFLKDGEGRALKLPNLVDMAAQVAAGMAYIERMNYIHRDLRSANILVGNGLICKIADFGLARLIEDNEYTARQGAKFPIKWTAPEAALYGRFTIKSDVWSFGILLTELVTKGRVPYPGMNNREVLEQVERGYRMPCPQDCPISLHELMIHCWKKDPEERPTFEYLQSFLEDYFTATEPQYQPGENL
Vascular endothelial growth factor receptor 3 (Homo sapiens), sequence (P35916 whole entry): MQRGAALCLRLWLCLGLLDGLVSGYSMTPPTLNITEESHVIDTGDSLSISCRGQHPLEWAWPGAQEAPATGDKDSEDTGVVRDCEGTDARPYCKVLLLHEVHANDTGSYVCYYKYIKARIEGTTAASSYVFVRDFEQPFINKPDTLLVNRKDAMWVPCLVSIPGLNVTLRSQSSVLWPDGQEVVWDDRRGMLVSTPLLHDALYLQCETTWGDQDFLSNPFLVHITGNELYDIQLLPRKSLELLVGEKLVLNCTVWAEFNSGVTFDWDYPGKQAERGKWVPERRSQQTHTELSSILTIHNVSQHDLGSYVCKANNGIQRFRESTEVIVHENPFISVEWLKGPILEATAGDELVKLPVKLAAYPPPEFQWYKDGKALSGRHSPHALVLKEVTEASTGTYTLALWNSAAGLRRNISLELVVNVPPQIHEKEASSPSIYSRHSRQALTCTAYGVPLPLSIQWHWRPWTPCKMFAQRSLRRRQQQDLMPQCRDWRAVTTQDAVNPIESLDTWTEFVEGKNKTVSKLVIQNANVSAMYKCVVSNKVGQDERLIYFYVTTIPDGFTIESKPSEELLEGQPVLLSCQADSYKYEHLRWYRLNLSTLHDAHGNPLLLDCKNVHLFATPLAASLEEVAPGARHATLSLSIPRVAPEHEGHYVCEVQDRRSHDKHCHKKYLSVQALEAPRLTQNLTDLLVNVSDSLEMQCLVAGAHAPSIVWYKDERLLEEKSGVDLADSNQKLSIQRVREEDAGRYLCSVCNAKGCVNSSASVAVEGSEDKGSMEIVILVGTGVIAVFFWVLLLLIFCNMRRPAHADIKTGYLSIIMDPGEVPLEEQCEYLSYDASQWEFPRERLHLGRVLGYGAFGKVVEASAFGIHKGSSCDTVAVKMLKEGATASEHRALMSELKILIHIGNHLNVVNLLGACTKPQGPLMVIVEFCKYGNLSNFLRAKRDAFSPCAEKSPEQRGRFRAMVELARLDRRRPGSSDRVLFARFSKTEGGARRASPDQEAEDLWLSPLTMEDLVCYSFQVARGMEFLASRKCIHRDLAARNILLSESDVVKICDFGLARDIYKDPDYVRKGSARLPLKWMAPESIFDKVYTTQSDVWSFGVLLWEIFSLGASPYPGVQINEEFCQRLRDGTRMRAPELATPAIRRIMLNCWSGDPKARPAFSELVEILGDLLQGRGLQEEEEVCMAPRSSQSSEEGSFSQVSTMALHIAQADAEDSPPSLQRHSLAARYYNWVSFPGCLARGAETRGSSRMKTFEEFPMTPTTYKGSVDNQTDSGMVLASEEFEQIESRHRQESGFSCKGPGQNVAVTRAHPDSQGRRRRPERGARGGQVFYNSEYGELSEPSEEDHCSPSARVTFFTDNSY
NT-3 growth factor receptor (Homo sapiens), sequence (Q16288 32-839 limits assumed): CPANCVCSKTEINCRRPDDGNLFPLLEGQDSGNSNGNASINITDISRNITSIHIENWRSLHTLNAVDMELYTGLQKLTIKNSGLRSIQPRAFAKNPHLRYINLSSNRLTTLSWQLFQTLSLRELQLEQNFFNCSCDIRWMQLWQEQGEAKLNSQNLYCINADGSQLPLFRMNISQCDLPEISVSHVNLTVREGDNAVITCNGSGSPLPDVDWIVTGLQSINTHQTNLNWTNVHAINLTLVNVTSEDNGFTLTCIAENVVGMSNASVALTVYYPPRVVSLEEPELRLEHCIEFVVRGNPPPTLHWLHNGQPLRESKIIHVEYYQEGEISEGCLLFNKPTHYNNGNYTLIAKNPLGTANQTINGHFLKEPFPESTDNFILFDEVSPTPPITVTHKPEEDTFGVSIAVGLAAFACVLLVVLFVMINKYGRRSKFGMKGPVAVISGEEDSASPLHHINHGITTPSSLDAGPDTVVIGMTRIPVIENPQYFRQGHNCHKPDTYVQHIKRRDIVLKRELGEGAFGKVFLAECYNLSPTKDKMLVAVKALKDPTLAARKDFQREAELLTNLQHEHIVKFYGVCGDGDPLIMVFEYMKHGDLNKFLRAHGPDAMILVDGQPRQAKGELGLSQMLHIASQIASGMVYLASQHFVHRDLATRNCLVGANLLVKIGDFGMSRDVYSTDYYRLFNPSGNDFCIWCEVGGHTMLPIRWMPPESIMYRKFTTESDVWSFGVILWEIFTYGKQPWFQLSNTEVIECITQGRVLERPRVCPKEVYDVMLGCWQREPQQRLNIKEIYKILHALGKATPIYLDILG
Ephrin type-A receptor 5 (Homo sapiens), sequence (P54756 whole entry): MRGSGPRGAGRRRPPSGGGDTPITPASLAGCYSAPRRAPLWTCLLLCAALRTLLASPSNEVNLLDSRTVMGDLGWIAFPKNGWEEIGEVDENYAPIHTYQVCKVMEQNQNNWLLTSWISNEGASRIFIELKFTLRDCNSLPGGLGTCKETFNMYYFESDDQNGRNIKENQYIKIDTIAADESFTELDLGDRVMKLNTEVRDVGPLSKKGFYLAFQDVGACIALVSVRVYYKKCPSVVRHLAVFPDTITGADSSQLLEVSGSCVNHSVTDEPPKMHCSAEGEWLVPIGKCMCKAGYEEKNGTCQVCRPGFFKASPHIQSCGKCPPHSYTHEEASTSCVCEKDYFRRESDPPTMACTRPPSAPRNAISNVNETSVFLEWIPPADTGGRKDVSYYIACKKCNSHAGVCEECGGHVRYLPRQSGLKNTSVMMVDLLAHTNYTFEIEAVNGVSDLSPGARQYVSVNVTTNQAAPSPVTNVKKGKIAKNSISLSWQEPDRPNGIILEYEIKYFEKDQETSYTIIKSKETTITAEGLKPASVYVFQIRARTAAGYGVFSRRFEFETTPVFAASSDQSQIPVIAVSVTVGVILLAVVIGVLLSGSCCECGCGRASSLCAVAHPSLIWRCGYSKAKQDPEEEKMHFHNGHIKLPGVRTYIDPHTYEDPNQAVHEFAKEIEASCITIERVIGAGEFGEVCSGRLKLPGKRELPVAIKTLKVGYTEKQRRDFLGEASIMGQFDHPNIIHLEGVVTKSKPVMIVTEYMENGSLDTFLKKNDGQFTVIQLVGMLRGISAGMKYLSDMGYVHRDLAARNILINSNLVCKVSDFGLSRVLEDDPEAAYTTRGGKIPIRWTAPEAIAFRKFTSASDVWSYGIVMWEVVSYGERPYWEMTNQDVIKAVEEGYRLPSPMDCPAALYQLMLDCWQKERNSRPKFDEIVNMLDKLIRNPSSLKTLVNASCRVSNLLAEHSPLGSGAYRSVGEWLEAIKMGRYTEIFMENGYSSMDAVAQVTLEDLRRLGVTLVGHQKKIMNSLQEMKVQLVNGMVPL
Fibroblast growth factor receptor 3 (Homo sapiens), sequence (P22607 23-806 limits assumed): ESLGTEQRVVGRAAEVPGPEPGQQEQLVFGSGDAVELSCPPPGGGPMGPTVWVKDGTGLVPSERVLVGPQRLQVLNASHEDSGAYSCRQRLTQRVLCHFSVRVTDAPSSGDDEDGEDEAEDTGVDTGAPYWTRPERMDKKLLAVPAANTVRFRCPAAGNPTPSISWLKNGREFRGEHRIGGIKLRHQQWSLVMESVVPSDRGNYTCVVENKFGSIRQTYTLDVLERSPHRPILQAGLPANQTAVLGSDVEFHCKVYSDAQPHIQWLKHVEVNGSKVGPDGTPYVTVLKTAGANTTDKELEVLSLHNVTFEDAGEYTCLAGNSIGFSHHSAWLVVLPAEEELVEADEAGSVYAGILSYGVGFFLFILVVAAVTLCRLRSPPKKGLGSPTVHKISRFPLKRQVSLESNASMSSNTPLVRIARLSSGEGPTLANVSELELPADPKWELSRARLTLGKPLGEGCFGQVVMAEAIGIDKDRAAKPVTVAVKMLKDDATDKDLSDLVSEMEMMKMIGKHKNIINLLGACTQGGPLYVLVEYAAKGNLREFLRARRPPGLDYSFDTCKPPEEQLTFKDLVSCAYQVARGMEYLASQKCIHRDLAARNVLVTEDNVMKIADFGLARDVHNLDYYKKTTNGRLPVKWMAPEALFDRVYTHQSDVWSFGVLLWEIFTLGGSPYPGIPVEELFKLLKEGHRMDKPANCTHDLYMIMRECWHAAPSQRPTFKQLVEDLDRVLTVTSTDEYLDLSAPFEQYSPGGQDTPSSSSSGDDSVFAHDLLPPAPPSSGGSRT

inhibition [1] | inhibition [2] | inhibition [3] | inhibition [4] | inhibition [5] | inhibition [6] | inhibition [7] | inhibition [8] | inhibition [9] | SMILES | Activity (BaF3) | EC50 (MV4-11)
 |  |  |  |  |  |  |  |  | COc1ccc(C(=O)Nc2cc(-c3ccccc3)[nH]n2)cc1 | Active | 142 nM
inactive | inactive | inactive | inactive | inactive | inactive | Active | Active | inactive | Fc1ccc(-c2n[nH]cc2-c2ccncc2)cc1Cl |  | 
 | inactive | inactive | inactive | inactive | inactive | inactive | inactive | inactive | Cc1ccc(-n2cnc3cc(Nc4nnc(C)c5ccccc45)ccc32)cc1 | Active | 
